According to ChEMBL document CHEMBL1144889 (J Med Chem, 2003):

Key:
Glucocorticoid receptor [1] = target: T1, Glucocorticoid receptor (Homo sapiens, UniProt P04150); assay: Transcriptional repression in HepG2 cells expressing human glucocorticoid receptor; assay type: functional, cell-based
T1 sequence (P04150 whole entry): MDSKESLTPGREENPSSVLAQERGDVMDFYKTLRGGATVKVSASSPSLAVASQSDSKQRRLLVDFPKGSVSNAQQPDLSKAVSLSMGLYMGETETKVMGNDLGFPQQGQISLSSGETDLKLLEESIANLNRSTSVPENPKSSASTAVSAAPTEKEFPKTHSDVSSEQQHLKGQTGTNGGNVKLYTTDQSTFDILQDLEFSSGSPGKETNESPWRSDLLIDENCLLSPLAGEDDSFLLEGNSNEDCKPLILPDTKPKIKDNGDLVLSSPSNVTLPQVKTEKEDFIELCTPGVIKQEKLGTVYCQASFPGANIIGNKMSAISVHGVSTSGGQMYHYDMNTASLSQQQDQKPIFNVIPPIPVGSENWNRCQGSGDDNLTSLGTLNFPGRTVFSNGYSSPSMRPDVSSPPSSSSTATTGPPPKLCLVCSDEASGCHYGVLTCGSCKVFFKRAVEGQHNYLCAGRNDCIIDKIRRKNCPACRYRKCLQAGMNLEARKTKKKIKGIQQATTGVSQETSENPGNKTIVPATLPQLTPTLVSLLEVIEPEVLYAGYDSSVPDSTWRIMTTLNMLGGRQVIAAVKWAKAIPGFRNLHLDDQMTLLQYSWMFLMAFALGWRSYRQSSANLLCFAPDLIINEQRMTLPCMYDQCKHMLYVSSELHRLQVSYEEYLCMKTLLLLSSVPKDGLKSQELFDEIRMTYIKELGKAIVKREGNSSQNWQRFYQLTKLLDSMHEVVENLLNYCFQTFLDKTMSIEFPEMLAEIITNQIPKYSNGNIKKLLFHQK

Progesterone receptor = target: T2, Progesterone receptor (Homo sapiens, UniProt P06401); assay: Displacement of [3H]progesterone from human Progesterone receptor A
T2 sequence (P06401 whole entry): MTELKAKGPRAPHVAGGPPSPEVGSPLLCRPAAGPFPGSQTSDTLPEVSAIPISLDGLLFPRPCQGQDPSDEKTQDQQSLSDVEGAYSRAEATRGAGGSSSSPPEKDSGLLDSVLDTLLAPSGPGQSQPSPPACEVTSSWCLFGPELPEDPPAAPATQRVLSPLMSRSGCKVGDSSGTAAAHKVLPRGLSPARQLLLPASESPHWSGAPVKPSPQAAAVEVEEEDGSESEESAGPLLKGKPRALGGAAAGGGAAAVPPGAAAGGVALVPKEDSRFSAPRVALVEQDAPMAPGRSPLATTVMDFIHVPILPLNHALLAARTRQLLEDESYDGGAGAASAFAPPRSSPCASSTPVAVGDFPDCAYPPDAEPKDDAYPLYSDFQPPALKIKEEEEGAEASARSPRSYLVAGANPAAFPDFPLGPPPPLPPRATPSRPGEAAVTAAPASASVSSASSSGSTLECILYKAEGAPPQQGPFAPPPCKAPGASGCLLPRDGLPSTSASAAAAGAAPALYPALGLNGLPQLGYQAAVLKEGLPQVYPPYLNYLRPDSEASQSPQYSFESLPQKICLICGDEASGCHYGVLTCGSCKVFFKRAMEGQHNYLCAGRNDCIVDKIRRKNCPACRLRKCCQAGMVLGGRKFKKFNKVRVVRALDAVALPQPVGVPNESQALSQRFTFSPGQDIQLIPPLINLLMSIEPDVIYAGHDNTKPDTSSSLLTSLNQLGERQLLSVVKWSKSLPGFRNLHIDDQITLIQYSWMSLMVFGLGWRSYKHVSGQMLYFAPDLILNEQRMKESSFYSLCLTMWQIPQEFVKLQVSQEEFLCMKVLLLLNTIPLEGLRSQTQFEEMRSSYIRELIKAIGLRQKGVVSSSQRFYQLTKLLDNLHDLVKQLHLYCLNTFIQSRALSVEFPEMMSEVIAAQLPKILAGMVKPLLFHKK

Glucocorticoid receptor [2] = target: T1, Glucocorticoid receptor; assay: Binding affinity towards human glucocorticoid receptor (GR) was determined using [3H]dexamethasone as radioligand in […] cells; assay type: cell-based
[3] = target: T3, Glucocorticoid receptor (Homo sapiens) (UniProt P04150); assay: Transcriptional activation in CV-1 cells expressing human glucocorticoid receptor compared to Dexamethasone; assay type: functional, cell-based
T3 sequence (whole entry): T1 sequence (P04150 whole entry)
Method in brief: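 GRE activation co-transfection in CV-1 cells: hGR receptor plasmid plus a luciferase reporter driven by part of the MMTV promoter (four GRE sites, no known AP-1 or NFκB affinity). Full seven-point, half-log concentration-response curves run in triplicate. EC50 is the concentration at half-maximal response; efficacy is given as % of the dexamethasone maximal response.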

Androgen receptor = target: T4, Androgen receptor (Homo sapiens, UniProt P10275); assay: Binding affinity towards testosterone receptor
T4 sequence (P10275 whole entry): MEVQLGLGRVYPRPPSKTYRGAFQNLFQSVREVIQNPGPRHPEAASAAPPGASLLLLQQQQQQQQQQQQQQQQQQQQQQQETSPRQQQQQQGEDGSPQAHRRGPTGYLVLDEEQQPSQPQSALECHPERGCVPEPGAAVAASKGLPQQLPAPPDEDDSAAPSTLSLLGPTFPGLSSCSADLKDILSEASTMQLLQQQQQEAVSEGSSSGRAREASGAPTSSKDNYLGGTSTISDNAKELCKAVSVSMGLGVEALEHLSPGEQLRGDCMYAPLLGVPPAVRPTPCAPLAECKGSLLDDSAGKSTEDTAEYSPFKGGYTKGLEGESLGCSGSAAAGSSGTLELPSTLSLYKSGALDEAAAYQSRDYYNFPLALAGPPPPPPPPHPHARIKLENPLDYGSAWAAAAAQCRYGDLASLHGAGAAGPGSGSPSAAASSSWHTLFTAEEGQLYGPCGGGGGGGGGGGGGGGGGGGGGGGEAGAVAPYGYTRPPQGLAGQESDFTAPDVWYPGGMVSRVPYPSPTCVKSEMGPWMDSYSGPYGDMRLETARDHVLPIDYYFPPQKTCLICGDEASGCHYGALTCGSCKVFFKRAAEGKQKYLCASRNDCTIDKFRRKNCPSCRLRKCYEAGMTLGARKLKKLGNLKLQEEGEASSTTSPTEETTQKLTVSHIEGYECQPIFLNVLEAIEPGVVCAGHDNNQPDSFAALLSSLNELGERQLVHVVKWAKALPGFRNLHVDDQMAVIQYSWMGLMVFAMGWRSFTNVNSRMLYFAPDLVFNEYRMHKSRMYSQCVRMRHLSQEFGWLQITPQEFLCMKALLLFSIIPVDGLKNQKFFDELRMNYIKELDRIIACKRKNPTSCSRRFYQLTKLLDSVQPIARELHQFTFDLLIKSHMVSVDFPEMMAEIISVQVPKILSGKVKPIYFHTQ

[4] = Binding affinity towards estradiol receptor (Estrogen receptor); set-up: species or system Homo sapiens
Method in brief: (§1)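 Competition radioligand binding; tracers [3H]aldosterone (MR) and [3H]estradiol (ER). Bound ligand collected on hydroxyapatite, washed with ice-cold buffer, counted by scintillation. IC50 obtained from Hill analysis of binding curves, Ki from Cheng-Prusoff. Mean of two experiments in triplicate, single triplicate run, or ≥3 experiments in triplicate.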

Glucocorticoid receptor [5] = target: T1, Glucocorticoid receptor; assay: Transcriptional activation in CV-1 cells expressing human glucocorticoid receptor; assay type: functional, cell-based
Method in brief: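 Cotransfection of an hGR receptor plasmid with a luciferase reporter driven by the MMTV promoter (four GREs) in CV-1 cells. Seven-point half-log concentration-response curves. EC50 taken as half-maximal response. Efficacy expressed as % of the dexamethasone maximum. Mean of two experiments in triplicate, single triplicate run, or ≥3 experiments in triplicate.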

[6] = Binding affinity towards aldosterone receptor (Mineralocorticoid receptor); set-up: species or system Homo sapiens; method in brief: as §1
Rattus norvegicus = assay: Reduction in carrageenan induced paw edema in rat after oral dose; assay type: functional
Method in brief: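 Sprague-Dawley rats dosed orally, then given carrageenan into the hind paw. Edema read at 3 h as the increase in paw volume. ED50 dose calculated from dose-dependent inhibition of edema.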

| EC50 (Glucocorticoid receptor [1]) [nM] | Ki (Progesterone receptor) [nM] | Ki (Glucocorticoid receptor [2]) [nM] | Efficacy [3] [%] | Ki (Androgen receptor) [nM] | Ki [4] [nM] | EC50 (Glucocorticoid receptor [5]) [nM] | Ki [6] [nM] | SMILES | ED50 (Rattus norvegicus) [mg/kg] |
| --- | --- | --- | --- | --- | --- | --- | --- | --- | --- |
| 94 | 29 | 5.42 | – | – | – | – | – | C=CCC1Oc2ccc(Cl)c(OC)c2-c2ccc3c(c21)C(C)=CC(C)(C)N3 (stereo unspecified) | – |
| 81 | > 5000 | – | – | – | – | – | – | C=CCC1Oc2c(C)ccc(OC)c2-c2ccc3c(c21)C(C)=CC(C)(C)N3 (stereo unspecified) | – |
| 59 | 2400 | 6.9 | 92 | 650 | > 1000 | 130 | 350 | C#Cc1cccc2c1-c1ccc3c(c1C(CC=C)O2)C(C)=CC(C)(C)N3 (stereo unspecified) | – |
| 59 | > 5000 | – | – | – | – | – | – | C=CCC1Oc2c(Br)ccc(OC)c2-c2ccc3c(c21)C(C)=CC(C)(C)N3 (stereo unspecified) | – |
| 53 | 100 | 6.6 | – | – | – | – | – | C=CCC1Oc2ccc(CO)c(OC)c2-c2ccc3c(c21)C(C)=CC(C)(C)N3 (stereo unspecified) | – |
| 82 | 34 | – | – | – | – | – | – | C=CCC1Oc2ccc(Br)c(OC)c2-c2ccc3c(c21)C(C)=CC(C)(C)N3 (stereo unspecified) | – |
| – | – | – | 68 | 1230 | > 1000 | – | 46 | C=CCC1Oc2cccc(OC)c2-c2ccc3c(c21)C(C)=CC(C)(C)N3 (stereo unspecified) [AL-43] | 15 |
| 120 | – | – | – | – | – | – | – | C=CCC1Oc2ccc(OC)c(OC)c2-c2ccc3c(c21)C(C)=CC(C)(C)N3 (stereo unspecified) | – |
| 19 | 2920 | 7 | 60 | 2590 | > 1000 | 32 | 251 | C=CCC1Oc2cccc(NC)c2-c2ccc3c(c21)C(C)=CC(C)(C)N3 (stereo unspecified) | – |
| 100 | – | – | – | – | – | – | – | C=CCC1Oc2ccc(C(=O)OC)c(OC)c2-c2ccc3c(c21)C(C)=CC(C)(C)N3 (stereo unspecified) | – |
| 130 | 3080 | 51 | – | – | – | – | – | C=CCC1Oc2ccc(OCC#N)c(OC)c2-c2ccc3c(c21)C(C)=CC(C)(C)N3 (stereo unspecified) | – |
| 14 | 150 | – | – | – | – | – | – | C=CCC1Oc2ccc(O)c(OC)c2-c2ccc3c(c21)C(C)=CC(C)(C)N3 (stereo unspecified) | 16 |
| 250 | – | 27.6 | 29 | 2060 | > 1000 | 550 | 1370 | C=CCC1Oc2cccc(O)c2-c2ccc3c(c21)C(C)=CC(C)(C)N3 (stereo unspecified) | – |
| 140 | – | – | – | – | – | – | – | C=CCOc1ccc2c(c1OC)-c1ccc3c(c1C(CC=C)O2)C(C)=CC(C)(C)N3 (stereo unspecified) | – |
| 19 | – | 2.3 | 69 | 1320 | > 1000 | 61 | 292 | C=CCC1Oc2cccc(CO)c2-c2ccc3c(c21)C(C)=CC(C)(C)N3 (stereo unspecified) | – |
| 12 | 435 | 4.4 | 50 | 239 | > 1000 | 17 | 57 | C=CCC1Oc2cccc(C=C)c2-c2ccc3c(c21)C(C)=CC(C)(C)N3 (stereo unspecified) | – |
| 156 | 450 | 34 | – | – | – | – | – | C=CCC1Oc2c(C=C)ccc(OC)c2-c2ccc3c(c21)C(C)=CC(C)(C)N3 (stereo unspecified) | – |
| 350 | – | 33.8 | 2 | > 5000 | > 1000 | > 300 | > 5000 | C=CCC1Oc2ccccc2-c2ccc3c(c21)C(C)=CC(C)(C)N3 (stereo unspecified) | – |
| 270 | – | 4.2 | 9 | – | – | > 300 | – | C#CCOc1cccc2c1-c1ccc3c(c1C(CC=C)O2)C(C)=CC(C)(C)N3 (stereo unspecified) | – |
| 60 | – | – | 87 | > 5000 | > 1000 | 195 | > 5000 | C=CCC1Oc2cccc(C#N)c2-c2ccc3c(c21)C(C)=CC(C)(C)N3 (stereo unspecified) | – |
| 160 | – | – | – | – | – | – | – | C#CCOc1ccc2c(c1OC)-c1ccc3c(c1C(CC=C)O2)C(C)=CC(C)(C)N3 (stereo unspecified) | – |
| 18 | 349 | 2.2 | 70 | 96.3 | > 1000 | 35 | 35.8 | C=CCC1Oc2cccc(OC(F)F)c2-c2ccc3c(c21)C(C)=CC(C)(C)N3 (stereo unspecified) | 21 |
| – | – | – | – | – | > 1000 | – | 37 | C[C@]12C=CC(=O)C=C1CCC1[C@@H]2[C@@H](O)C[C@@]2(C)[C@H]1CC[C@]2(O)C(=O)CO (single isomer, unassigned) [PREDNISOLONE] | – |
| – | 22 | – | – | – | – | – | – | C=CCC1Oc2c(Br)cc(O)c(Cl)c2-c2ccc3c(c21)C(C)=CC(C)(C)N3 (stereo unspecified) | – |
| 18 | – | – | 60 | 2460 | > 1000 | 123 | 93.8 | C=CCC1Oc2cccc(SC)c2-c2ccc3c(c21)C(C)=CC(C)(C)N3 (stereo unspecified) | – |

| SMILES | EC50 (Glucocorticoid receptor [1]) [nM] | Ki (Progesterone receptor) [nM] | Ki (Glucocorticoid receptor [2]) [nM] | Efficacy [3] [%] | Ki (Androgen receptor) [nM] | Ki [4] [nM] | EC50 (Glucocorticoid receptor [5]) [nM] | Ki [6] [nM] | ED50 (Rattus norvegicus) [mg/kg] |
| --- | --- | --- | --- | --- | --- | --- | --- | --- | --- |
| C=CCC1Oc2ccc(O)c(Cl)c2-c2ccc3c(c21)C(C)=CC(C)(C)N3 (stereo unspecified) | 5 | – | – | – | – | – | – | – | 15 |
| C=CCC1Oc2cccc(Cl)c2-c2ccc3c(c21)C(C)=CC(C)(C)N3 (stereo unspecified) | 45 | – | – | – | – | – | – | – | – |
